Sampled rows, rich in hits. Any-hit rate of the full collection: about 7.1%.
Fibroblast inh: blocks proliferation of human lung fibroblasts; LL 47 human lung fibroblast viability, ATP luminescence; stronger effect = lower value; viability, % at 10 µM; hit rate 1.1% among 85,000; AID 719;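 active means viability at or below 50% in the single dose screen; inactive means viability above 50%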;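 further: compound exposure lasted 72 h before the ATP readout; 100% = median luminescence of untreated cell-only wells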
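Signal: luminescent ATP detection, CellTiter-Glo; assay system: LL 47 human lung fibroblasts; input: 1,150 cells/well; incubation: overnight cell rest, 72 h compound treatment at 37 °C; measure: % viability versus median cells-only luminescence; medium: IMEM growth medium with 15% fetal bovine serum; dosing: compound addition at 0.1% DMSO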
H69AR growth 86K: blocks growth of human H69AR lung tumor cells. AID 598. viability, % at 10 µM. H69AR lung tumor viability, ATP luminescence, 72 h; stronger effect = lower value. hit rate 6% among 85,000;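 active means viability at or below 40%; inactive means viability above 40%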;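 further: multidrug resistant small cell line overexpressing MRP-1 efflux transporter; 100% = mean luminescence of untreated control wells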
Cav32 inh: blocks human Cav3.2 T-type calcium channel; AID 449739; Cav3.2-expressing cells, Fluo-4 calcium fluorescence FDSS; stronger effect = lower value; hit rate 4% among 100,000; O95180; B-score at 10 µM;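 active means single-dose well whose peak fluorescence ratio is a statistical outlier from its plate by either plate-standardised score or position-corrected B-score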
bCat KO growth: beta-catenin-lacking colon tumor cell growth suppression | viability, % at 10 µM | AID 818 | HCT116 beta-catenin knockout viability, CellTiter-Glo, 60 h; stronger effect = lower value | hit rate 1.5% among 140,000;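 active means viability at or under a set limit, the compound median less 4 SD, cut at about 6% in these data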;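 further: 0% = Hyamine 1622 control at 20 µM and 100% = untreated cell control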
HCT116 PTEN-null: growth suppressors of cells with PTEN tumor suppressor deletion; HCT116 PTEN-null viability, CellTiter-Glo, 60 h; stronger effect = lower value; viability, % at 10 µM; hit rate 1.2% among 140,000; AID 827;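 active means viability at or below a set limit, 4 SD under the median of all tested compounds, cut at about 3.7% in these data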;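 further: PTEN knockout HCT116 line with beta catenin targeted HCT116 as companion control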
HUVEC inhibit: blocks proliferation of human endothelial cells; HUVEC proliferation, CellTiter-Glo luminescence, 72 h; stronger effect = lower value; viability, % at 10 µM (by protocol); hit rate 1.1% among 86,000; AID 648;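 active means viability at or below 30%; inactive means viability above 30%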;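 further: 100% = median luminescence of DMSO-only cell control wells on each plate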
* marks the source's active call; other numbers are inactive results; · = not tested or not shown.

SMILES	Fibroblast inh	H69AR growth 86K	Cav32 inh	bCat KO growth	HCT116 PTEN-null	HUVEC inhibit
CC1(C)Cc2c(C#N)c(NCCCO)nc(-c3ccccc3)c2CO1	83	66	0.03	85	96	92
Cc1nc(SCC(=O)Nc2ccc3c(c2)OCCO3)c2oc3ccccc3c2n1	98	63	-0.48	90	100	98
Cc1oc(-c2ccc(Cl)cc2)nc1CN1CCC(C(=O)NCc2cccs2)CC1	105	94	-7.5*	68	66	56
O=C(CNC(=O)C12CC3CC(CC(C3)C1)C2)N1CCN(S(=O)(=O)/C=C/c2ccccc2)CC1	·	·	·	48	59	·
O=C(Nc1ccn(-c2ccccc2)n1)c1ccc(S(=O)(=O)N2CCCCCC2)cc1	105	79	-1.9*	20	23	92
COc1ccc(OC)c(NC(=O)CSc2nc3ccccc3cc2Cc2ccccc2)c1	·	·	-1.5	75	79	·
Cc1ccc(-n2nnnc2C(Cl)(Cl)c2nnnn2-c2ccc(C)cc2)cc1	·	·	0.66	1.8*	1.3*	·
CCCCCCCCCn1c2c(c(=N)c3c1CCC3)CCC2	28*	8.6*	-6.2*	1.9*	1.6*	3.9*
CN(C)S(=O)(=O)c1cc([N+](=O)[O-])ccc1N1CCCCCC1	·	·	-2.8	83	74	·
Cc1cccc(NC(=O)c2cc3n(n2)C(C(F)(F)F)CC(c2ccc4c(c2)OCO4)N3)c1 (centres undefined)	·	·	-7.3*	27	35	·
Cc1ccc(NC(=O)c2ccc(C(C)(C)C)cc2)cc1[N+](=O)[O-]	·	·	·	86	84	·
CCOC(=O)c1ccc(CNCc2ccc(C)cc2)cc1	·	·	·	95	89	·
Cc1sc2ncnc(Sc3nnnn3-c3ccc(Cl)cc3)c2c1C	67	1.4*	0.39	4.9*	5	9.9*
CNc1nc(-c2ccccn2)nnc1-c1ccccc1	13*	68	-0.36	19	21	11*
Nc1nc(CSc2nnc(-c3cccc(F)c3)n2-c2ccccc2)nc(N2CCOCC2)n1	95	69	·	93	101	109
Cc1ccsc1C1NC(=O)c2c(sc3c2CCCC3)N1 (centres undefined)	·	·	-0.47	80	86	·
CCN(CC)c1ccc(/C=C(\C#N)c2nc(-c3cccs3)c(NC(C)=O)s2)cc1	·	·	·	48	50	·
O=C(CC(Nc1ccc(Cl)cc1)C(=O)O)c1ccccc1 (centres undefined)	88	104	-0.27	70	83	61
COc1ccc(C(=O)N[C@H](C(=O)OCC(=O)NC(=O)c2cccn2C)C(C)C)cc1	·	·	·	102	101	·
O=C(NCc1ccc(OC(F)(F)F)cc1)C1CC(c2c(Cl)cccc2Cl)=NO1 (centres undefined)	·	·	-1.3	87	80	·
CCN(CC)CCC(c1ccc2c(c1)OCO2)c1c(O)cc(OC)cc1OC (centres undefined)	·	·	-0.22	·	·	·
C=CCNC(=O)C1CC(c2cccc(OC)c2)=NO1 (centres undefined)	96	2.8*	-0.31	65	61	94
CC1(C)C2CCC1(C)C1(C2)NC(=O)c2ccccc2O1 (centres undefined)	·	·	·	82	91	·
COC(=O)c1cc(=O)nc2sc(-c3ccc(F)cc3)nn12	93	36*	1.2	92	93	79
N=c1n(Cc2ccccc2)c2ccccc2n1CC(O)c1ccccc1 (centres undefined)	88	38*	0.0039	37	48	89
SMILES	Fibroblast inh	H69AR growth 86K	Cav32 inh	bCat KO growth	HCT116 PTEN-null	HUVEC inhibit
CCCCN(Cc1cc2cc(OC)ccc2[nH]c1=O)C(=O)COc1ccccc1	104	39*	-0.47	·	·	93
CCOCC(=O)Nc1ccc(S(=O)(=O)NCCc2ccccc2)cc1	104	15*	·	81	84	110
O=C(Nc1ccc(O)cc1)c1cc2n(n1)C(C(F)(F)F)CC(c1ccco1)N2 (centres undefined)	90	·	-0.52	20	21	71
O=C(Nc1ccc(Nc2ccccc2)cc1)C(Cl)(Cl)Cl	·	·	·	19	24	·
CCN(C(=O)Cn1c(=O)n(Cc2ccccc2)c(=O)c2ccccc21)c1cccc(C)c1	91	102	-6.4*	85	86	79
O=c1cc(N2CCOCC2)[nH]c(=O)n1Cc1ccc(F)cc1	101	100	0.0029	102	100	95
O=C(COc1cccc2cccnc12)Nc1nccs1	110	74	-0.091	101	110	90
COc1cc(C)ccc1OCCOCCOc1ccc([N+](=O)[O-])cc1	·	·	·	97	97	·
Cn1c(N)c(C(=O)CCl)c(=O)n(C)c1=O	76	3.0*	-0.81	85	94	89
Cn1c(SCC(=O)Nc2nc3c(s2)CCCC3)nnc1-c1ccccc1	92	76	-6.1*	87	108	89
COc1ccccc1N1CCN(C(=O)c2cc(-c3ccc(C)cc3)on2)CC1	105	96	-4.2*	85	87	106
O=C(c1ccccn1)N1N=C2/C(=C/c3ccccc3)CCCC2C1c1ccccc1 (centres undefined)	·	·	·	67	65	·
COc1cc(C(=O)OCC(=O)Nc2cc(-c3cc(C)c(C)cc3C)nn2-c2ccccc2)cc(OC)c1OC	·	·	·	67	65	·
N#C/C(=C(/O)COC(=O)c1ccc(Cl)c(S(=O)(=O)N2CCOCC2)c1)c1nc2ccccc2[nH]1	·	·	·	20	15	·
O=C(/C=C/c1c(Cl)cccc1Cl)n1cccn1	93	26*	-0.36	99	99	90
COc1cc(CCC(=O)Nc2cccc(S(=O)(=O)N(C)C)c2)cc(OC)c1OC	·	·	·	88	87	·
CCCC(=O)NC(c1cccs1)c1cc([N+](=O)[O-])c2cccnc2c1O (centres undefined)	·	·	·	5.5*	4	·
O=C(CSc1nnc(-c2cccs2)n1-c1ccccc1)N1CCc2ccccc21	·	16*	·	·	·	95
COc1ccc2c(c1)CC/C(=C\C=C\c1ccccc1OC)C2=O	110	101	-0.077	78	90	112
Cc1ccc2cc3c(NC(=O)c4ccco4)nn(C)c3nc2c1	102	35*	·	90	92	75
CCOC(=O)c1ccc(NC(=O)CSc2nnc(Cn3c(=O)sc4ccccc43)n2C)cc1	95	16*	·	98	107	65
CC1Nc2nc(NC(=O)C(C)(C)C)[nH]c(=O)c2N(C)C1C (centres undefined)	·	·	·	86	103	·
COc1ccccc1OCCCCN1CCN(c2ccccc2OC)CC1	97	75	0.67	56	60	58
Cc1ccc(NC(=O)c2cc(N3C(=O)C=CC3=O)ccc2N2CCOCC2)cc1Cl	·	·	·	99	108	·
COc1ccccc1N1CCN(C(c2ccccc2Cl)c2nnnn2C(C)(C)C)CC1 (centres undefined)	·	·	-6.8*	53	52	·
N#C/C(=C\Nc1ccc2c(c1)OCCO2)c1nc2ccccc2[nH]1	104	19*	-0.035	80	77	74

Screening data from PubChem.
